Lmaj promast: Leishmania major promastigote growth inhibition, primary screen; Leishmania major promastigotes, resazurin fluorescence viability; inhibition, % at 10 µM; 9% of 200,000 active; in the data active means inhibition above about 50%;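 further: promastigotes grown with compound for 44 hours at 28 °C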
ABCB1 inh: ABCB1 efflux pump inhibitors, primary screen, cell-based, multiplex, flow cytometry, ABCG2 counter-screen | inhibition, % at 6.6 µM | 0.067% of 190,000 active | AID 1326, 2008 | CCRF-Adr cells, JC-1 efflux; in the data active means inhibition above about 40%;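 further: higher value means more JC-1 retained so stronger ABCB1 efflux block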
ABCG2 inh: ABCG2 efflux pump inhibitors, primary screen, multiplex with ABCB1, IgMXP3 cells, flow cytometry. Broad substrate specificity ATP-binding cassette transporter ABCG2 (Homo sapiens), Q9UNQ0. JC-1 efflux. inhibition, % at 6.6 µM. 0.1% of 190,000 active;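 active means inhibition above 80%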
Target sequence (Q9UNQ0 whole entry, looked up): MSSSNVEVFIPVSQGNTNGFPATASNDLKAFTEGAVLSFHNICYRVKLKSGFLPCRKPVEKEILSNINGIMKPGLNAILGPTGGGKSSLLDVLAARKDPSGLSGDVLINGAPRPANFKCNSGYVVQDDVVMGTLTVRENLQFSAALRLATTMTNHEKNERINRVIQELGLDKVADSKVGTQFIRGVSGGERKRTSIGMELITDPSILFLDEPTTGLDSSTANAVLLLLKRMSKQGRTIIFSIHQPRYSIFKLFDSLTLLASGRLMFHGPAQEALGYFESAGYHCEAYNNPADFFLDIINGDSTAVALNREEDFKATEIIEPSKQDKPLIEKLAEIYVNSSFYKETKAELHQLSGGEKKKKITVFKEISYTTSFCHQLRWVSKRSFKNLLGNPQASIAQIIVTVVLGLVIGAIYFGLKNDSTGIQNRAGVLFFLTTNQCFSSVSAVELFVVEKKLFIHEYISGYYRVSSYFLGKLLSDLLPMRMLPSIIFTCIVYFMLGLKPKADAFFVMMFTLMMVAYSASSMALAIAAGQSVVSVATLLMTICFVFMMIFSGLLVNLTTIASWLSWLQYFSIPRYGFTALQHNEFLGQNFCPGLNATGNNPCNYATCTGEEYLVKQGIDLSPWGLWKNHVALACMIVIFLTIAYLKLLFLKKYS
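Assay system – ABCG2 IgMXP3 and barcoded ABCB1 CCRF-Adr cell mix · Input – 3 million cells/mL in well · Reagent – JC-1 fluorescent substrate · Compound – single test compound dose, 6.6 µM final · Timing – 10 min exposure at 25 °C with rotation, no wash · Detection – flow cytometry of retained JC-1 fluorescence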
WT yeast gro inh: growth inhibition of WT strain, primary screen, mitochondrial fusion inhibitor project, WT and mutant strains, chemical genetic | mitochondrial fusion phenotypic screen | inhibition, % at 10 µM | 2.1% of 190,000 active | AID 1362, 2008; in the data active means inhibition above about 58%; tested in S. cerevisiae
RAM network inh: inhibitors of the yeast RAM network, primary screen, dse1pr::URA3 reporter, 5-FOA selection | S. cerevisiae dse1pr::URA3 reporter, 5-FOA growth OD615, 2 d; analog-sensitive cbk1-as2 kinase mutant strain | inhibition, % at 50 µM | 1.8% of 190,000 active | AID 868, 2007;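 active means inhibition above a set limit, 3 SD over mean compound inhibition, cut at about 8.4% in these data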;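 further: inhibition rescues growth on 5-FOA so higher OD means more RAM inhibition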
A number is an active result; n = inactive. This is a sample that favours compounds with a hit; in the whole collection about 12% have one here.

SMILES | Lmaj promast | ABCB1 inh | ABCG2 inh | WT yeast gro inh | RAM network inh
COCCOCCn1c(/C=C/c2ccccc2)nc2ccccc21 | 63.4 | n | n | n | n
Cc1noc(C)c1S(=O)(=O)N1CCC(C(=O)N2CCN(c3ccc(Cl)cc3)CC2)CC1 | 68 | n | n | n | n
CN(Cc1cccnc1)Cc1cn(Cc2ccccc2)nc1-c1ccc2c(c1)OCO2 | n | n | n | n | n
CC(=O)Nc1ccc(NC(=O)C2CC(=O)N(c3ccccc3Cl)C2)cc1 (stereo not drawn) | n | n | n | n | n
Cc1cn(-c2ccccc2)c(C)c1/C=N\Nc1nc(N2CCOCC2)nc(N2CCOCC2)n1 | n | n | n | n | n
CN1CCN(C(=O)CCN2C(=O)S/C(=C/c3ccc(Cl)cc3)C2=O)CC1 | n | n | n | n | n
CN(c1cccc(NC(=O)c2cccc([N+](=O)[O-])c2)c1)S(C)(=O)=O | n | n | n | n | n
CCn1c(Cn2nnc(-c3ccccc3)n2)nnc1SCc1ccc(Cl)c(Cl)c1 | n | n | n | 78.8 | n
CCOCCCNc1ccc(N2C(=O)C3CCCCC3C2=O)cc1[N+](=O)[O-] (stereo not drawn) | n | n | n | n | n
O=[N+]([O-])c1ccc(N2CCN(S(=O)(=O)c3ccc4ccccc4c3)CC2)cc1NCC1CCCO1 (stereo not drawn) | n | n | n | n | n
CNCCCOc1cccc(OC(C)C)c1 | n | n | n | n | n
Cc1ccc(C2(CC(=O)N3CCCC3)CCOC(C(C)C)C2)cc1 (stereo not drawn) | n | n | n | n | n
COc1ccc(N=C2SC(CC(=O)Nc3ccc(OC)cc3OC)C(=O)N2C)cc1 (stereo not drawn) | n | n | n | n | n
Cc1ncc(CN2CCN(Cc3ccc(F)cc3)C(CCO)C2)s1 (stereo not drawn) | n | n | n | n | n
O=C1/C(=C/c2ccccc2)SC(=S)N1N1C(=O)C2CC2C1=O (stereo not drawn) | n | n | n | n | n
CCOc1cccc(CNc2ccc(O)cc2)c1OCc1ccc(Cl)cc1Cl | 100 | n | n | 66 | n
CN(C)CCCNC(=O)COc1ccc(Br)cc1Cl | 91 | n | n | n | n
COc1ccccc1C(=O)NC(=S)NNC(=O)c1sc2ccccc2c1Cl | 90 | n | n | n | n
CCOC(=O)C1=NN(c2ccccc2)C2=NC(C)=C(C(=O)OC)C(c3ccc(C)cc3)N12 (stereo not drawn) | n | n | n | 70 | n
CN(C)CC/C=C1\c2ccccc2COc2ccccc21 | 100.0 | n | n | n | n
Cc1ccc2nc3c(cc(S(=O)(=O)c4ccccc4)c(=N)n3Cc3ccco3)c(=O)n2c1 | 81 | n | n | n | n
Cc1ccc(C(=O)NN(CCC(=O)NC(C)(C)C)C2=NS(=O)(=O)c3ccccc32)cc1 | n | n | n | n | 9.6
CCCCc1c(O)nc2sccn2c1=O | n | n | n | n | n
O=S(=O)(c1ccc(Cl)cc1)N1CCCC(C(F)(F)F)C1 (stereo not drawn) | n | n | n | n | n
C=CCNC(=O)c1c(Cl)nc(C)c([N+](=O)[O-])c1C | n | n | n | n | n
SMILES | Lmaj promast | ABCB1 inh | ABCG2 inh | WT yeast gro inh | RAM network inh
CN(C)c1ccc(NC(=O)c2sc(SCC(=O)Nc3ccc(Br)cc3)nc2N)cc1 | n | n | n | n | 8.7
CCOc1ccccc1Oc1c(C)oc2c(CN3CCN(C)CC3)c(O)ccc2c1=O | 75 | n | n | n | n
CCn1c(SCc2nc3ccccc3[nH]2)nnc1-c1ccc(OC)cc1 | n | n | n | n | n
CCC(CO)NCc1ccc(Br)cc1 (stereo not drawn) | n | n | n | n | n
Cc1cc(C)c(Cc2c(C)nc3c(C(=O)NCc4ccco4)cnn3c2C)c(C)c1 | n | n | n | 62.7 | n
Cc1ccc(/C=N/NC(=O)Cc2c[nH]c3ccccc23)c(C)c1 | n | n | n | n | n
CC(C)CC(c1nnnn1Cc1ccc(F)cc1)N1CCC(C(N)=O)CC1 (stereo not drawn) | n | n | n | n | n
CCc1ccc(C(C)NC(=O)/C(C#N)=C\c2cn[nH]c2-c2ccccc2)cc1 (stereo not drawn) | n | n | n | 59.0 | n
Cc1cc(Cl)cc(C)c1OCCCCn1ccnc1 | 100 | n | n | 76 | n
Cc1ccc2nc(Cl)c(C3CC(c4cccs4)=NN3S(C)(=O)=O)cc2c1 (stereo not drawn) | 84 | n | n | n | n
Cc1ccc(SCc2ccc(C(=O)Nc3ccccc3Br)cc2)cc1 | n | n | n | n | n
CCOC(=O)C1CCN(C(c2ccccn2)c2c(C)[nH]c3ccccc23)CC1 (stereo not drawn) | n | n | n | n | n
O=C(CN1CCN(Cc2ccccc2)CC1)N/N=C/c1c[nH]c2ccccc12 | n | n | n | n | n
Cc1cc(Br)cnc1NC(=S)Nc1ccc(F)cc1F | n | n | n | n | n
CCC(C)[C@H](N)c1nnc(SCC(=O)c2ccc(Cl)cc2)o1 (stereo partly drawn) | 90.3 | n | n | n | n
O=C(CC1Sc2ncnn2C1=O)Nc1ccccc1 (stereo not drawn) | 100 | n | n | n | n
CSc1nc(N(C)C)nc(N2CC(=O)N(CCNS(=O)(=O)c3ccc(C)cc3)C2=N)n1 | n | n | n | n | n
Cc1ccc(Nc2ncnc(N)n2)cc1C | n | n | n | n | n
O=Cc1ccnc(-c2ccc(OC(=O)c3ccco3)cc2)n1 | n | n | n | n | n
Cc1ccc(S(=O)(=O)N(CC(=O)N2CCCCCC2)c2ccccc2)cc1 | 74.6 | n | n | n | n
Cc1ccccc1N=C/C=C1\N(C)c2ccccc2C1(C)C | 96.7 | n | n | n | n
CCN(c1ccccc1)S(=O)(=O)c1ccc(C(=O)Nc2nnc(C3CC3)o2)cc1 | 94 | n | n | n | n
O=C(CCSc1ccc(Cl)cc1)c1cccs1 | 70 | n | n | n | n
O=C(/C=C(/c1ccc(Cl)cc1)n1cncn1)c1ccccc1 | 94 | n | n | n | n
COc1ccc(CC(=O)NNc2ncnc3c2cnn3-c2ccc(C)cc2)cc1OC | n | n | n | n | n
Cc1cc2nc3c(=O)n(C4CCCCC4)c(=O)[nH]c3nc2cc1N | n | n | n | n | n
Cc1ccccc1/C=N/Nc1ccc(Cl)nn1 | n | n | n | n | n
